# Measured values from different studies.
# Lines come from different studies, so protocols differ.
# Organism: Acinetobacter baumannii
# Read-out: microbial growth
SMILES,technique,strain,setting,MIC [µg/mL]
COC(=O)c1cc(-c2cccc(NC(=S)Nc3cccc(Cl)c3)c2)on1,broth dilution,BAA1605,,> 64
COc1ccc2cc1Oc1cc(ccc1OC)CCC(N[C@@H]1CCCc3ccccc31)CCCC2 (some centres unmarked),broth dilution,ATCC19606,,> 100
CC(=O)C1=C(O)C(CC(C)C)NC1=O (centres unmarked),,ATCC19606,,> 200
C[n+]1ccc(/C=C2\Sc3ccccc3N2CCCN2CCCCC2)c2ccccc21.[I-],broth dilution,ATCC19606,drug-resistant strain,64
CCOC(=O)c1cc(-c2cccc(NC(=O)Nc3ccc(Cl)c(Cl)c3)c2)on1,broth dilution,BAA1605,,> 64
Cc1c(NN=C(C#N)C2=NC(=O)CS2)c(=O)n(-c2ccccc2)n1C,broth dilution,,,0.43
COC(=O)c1cc(-c2cccc(NC(=O)Nc3cccc(Br)c3)c2)on1,broth dilution,BAA1605,,> 64
C[n+]1c(/C=C/c2c[nH]c3ccccc23)cc(/C=C2\Sc3ccccc3N2CCCN2CCCC2)c2ccccc21.[I-],broth dilution,ATCC19606,drug-resistant strain,32
Fc1c(F)c(F)c(-c2c(F)c(F)c(F)c(F)c2F)c(F)c1F,,ATCC19606,,> 250
CN[C@H](CC(C)C)C(=O)N[C@H]1C(=O)N[C@@H](CC(N)=O)C(=O)N[C@H]2C(=O)N[C@H]3C(=O)N[C@H](C(=O)N[C@H](C(=O)O)c4cc(O)cc(O)c4-c4cc3ccc4O)[C@H](O)c3ccc(c(Cl)c3)Oc3cc2cc(c3O[C@@H]2O[C@H](CO)[C@@H](O)[C@H](O)[C@H]2O[C@H]2C[C@](C)(N)[C@H](O)[C@H](C)O2)Oc2ccc(cc2Cl)[C@H]1O,broth dilution,ATCC19606,drug-resistant strain,64
COC(=O)c1cc(-c2cccc(NC(=O)Nc3ccccc3OC)c2)on1,broth dilution,BAA1605,,> 64
Cc1cc(/C=C2\Sc3ccccc3N2CCCN2CCC(C)CC2)c2ccccc2[n+]1C.[I-],broth dilution,ATCC19606,drug-resistant strain,16
Fc1c(F)c(F)c(F)c(F)c1F,,ATCC19606,,> 250
CN[C@@H]1[C@H](O)[C@H](NC)[C@H]2O[C@@]3(O)C(=O)C[C@@H](C)O[C@H]3O[C@@H]2[C@H]1O,broth dilution,ATCC19606,,> 200
